Cl transport mod = KCC2 cotransporter modulators, thallium flux, primary screen, cell-based, HEK293 KCC2, FluoZin-2 fluorescence, MLSMR; Solute carrier family 12 member 5 (Homo sapiens), Q9H2X9; KCC2 cells, thallium flux FluoZin-2 fluorescence; B-score of Tl+ flux slope (higher = more flux/activation; lower = inhibition) at 10 µM; 190,000 tested, 2.2% active; AID 1456, 2008;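 active = thallium flux slope and its plate-corrected score both differing from the plate sample mean at a set confidence after two filtering rounds, in either direction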;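 note: slope of fluorescence scaled to starting intensity during 10 to 20 s after thallium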
Target sequence (Q9H2X9 whole entry, looked up): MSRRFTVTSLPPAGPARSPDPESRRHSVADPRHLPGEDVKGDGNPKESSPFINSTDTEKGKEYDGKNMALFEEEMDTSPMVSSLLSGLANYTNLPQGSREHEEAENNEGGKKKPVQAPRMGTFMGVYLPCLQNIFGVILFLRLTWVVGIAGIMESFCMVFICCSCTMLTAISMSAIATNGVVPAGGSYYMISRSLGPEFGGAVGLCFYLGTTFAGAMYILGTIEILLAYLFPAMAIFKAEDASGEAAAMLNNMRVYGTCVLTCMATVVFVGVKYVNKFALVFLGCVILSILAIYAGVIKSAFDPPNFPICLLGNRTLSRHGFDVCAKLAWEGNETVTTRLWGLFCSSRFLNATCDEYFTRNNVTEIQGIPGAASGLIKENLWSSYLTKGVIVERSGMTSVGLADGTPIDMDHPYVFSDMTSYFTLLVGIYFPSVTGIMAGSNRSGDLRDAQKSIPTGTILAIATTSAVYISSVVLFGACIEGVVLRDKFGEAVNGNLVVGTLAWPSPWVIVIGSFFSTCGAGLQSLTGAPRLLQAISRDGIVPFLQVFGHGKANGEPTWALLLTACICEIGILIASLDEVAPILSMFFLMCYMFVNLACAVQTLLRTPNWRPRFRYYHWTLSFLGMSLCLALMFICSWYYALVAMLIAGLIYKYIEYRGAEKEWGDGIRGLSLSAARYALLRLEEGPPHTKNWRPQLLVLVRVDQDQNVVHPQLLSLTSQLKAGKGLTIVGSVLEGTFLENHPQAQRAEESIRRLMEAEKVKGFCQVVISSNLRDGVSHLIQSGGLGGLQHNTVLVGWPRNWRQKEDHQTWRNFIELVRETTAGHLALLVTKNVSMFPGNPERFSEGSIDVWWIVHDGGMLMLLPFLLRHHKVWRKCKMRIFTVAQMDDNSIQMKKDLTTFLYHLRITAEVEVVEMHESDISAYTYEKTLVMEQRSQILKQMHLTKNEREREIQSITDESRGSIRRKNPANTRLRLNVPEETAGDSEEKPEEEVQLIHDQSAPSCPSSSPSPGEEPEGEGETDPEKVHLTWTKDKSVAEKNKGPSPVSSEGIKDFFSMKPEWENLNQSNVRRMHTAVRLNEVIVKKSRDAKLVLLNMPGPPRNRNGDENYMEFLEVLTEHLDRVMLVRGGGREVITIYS
WT yeast gro inh = growth inhibition of WT strain, primary screen, mitochondrial fusion inhibitor project, WT and mutant strains, chemical genetic; mitochondrial fusion phenotypic screen; inhibition, % at 10 µM; 190,000 tested, 2.1% active; AID 1362, 2008; in the data active = inhibition above about 58%; tested in S. cerevisiae
SKKanGAS inh = S. pyogenes SKKanGAS growth inhibitors in kanamycin, primary screen, streptokinase expression inhibitor project, SKKanGAS strain, BacTiter-Glo luminescence | 300,000 tested, 1.3% active | AID 1662, 2009 | inhibition, % at 7.5 µM | 6 h;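 active = mean replicate score, as percent of positive control median, at least 50; inconclusive = mean below 50 but one replicate at or above 50; inactive = mean and every replicate below 50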;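 note: strain carries kanamycin resistance gene driven by streptokinase promoter and grows in 40 µg/ml kanamycin; loss of luminescence reflects streptokinase promoter inhibition or plain growth inhibition; 0% = median of DMSO wells and 100% = positive control at its reference dose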
Ins promoter up = insulin promoter activators in MIN6 cells, imaging, high-content screening, mouse beta cells. MIN6 insulin promoter-GFP reporter; stronger effect = higher value. z-score at 5 µM. 190,000 tested, 0.3% active;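 active = z-score above 3 at 5 µM with at least 500 cells counted in the well; inconclusive = wells under 500 cells, flagged as cytotoxic or low count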
Autophagy mod = autophagy modulators in MEF cells, primary screen, imaging, high-content, MEF GFP-LC3; calls only at 10 µM (by protocol); MEF GFP-LC3 puncta imaging; test concentration mostly 10 µM; 190,000 tested, 0.98% active;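 active = percentage of spot-positive cells more than 3 SD above its plate mean, without a fluorescence outlier flag or 80% toxicity; inconclusive = no clear call, values can overlap the other calls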;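 note: spot-positive cell cutoff set from DMSO-treated cells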
Rad51 HR inh = human RAD51 strand exchange inhibitors, primary screen, biochemical, fluorescence; DNA repair protein RAD51 homolog 1 (Homo sapiens), Q06609; hRad51 DNA strand exchange, fluorescence dequenching; AID 1385, 2008; 200,000 tested, 0.085% active; inhibition, % at 10 µM;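 active = inhibition above 40% at the single screening dose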;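 note: 0% = DMSO control wells and 100% = blanks with heterologous ssDNA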
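System: hRad51 filaments on single-stranded DNA; reagent: Fluorescein- and BHQ1-tagged 47-mer duplex; compound dosing: one concentration, 10 µM final; timing: filaments 15 min 37 °C, then compound 30 min; measured by: fluorescein emission 520 nm, excitation 485 nm; benchmarks: per-plate controls and blanks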
KCC2 sec1 = KCC2 modulators in sodium-free buffer, confirmation, cell-based, HEK293 KCC2, thallium flux, secondary assay. shares compounds with Cl transport mod. FluoZin2 fluorescence; stronger effect = higher value. normalised thallium flux (F/F0 slope) at 10 µM. 3,700 tested, 15% active. AID 1713, 2009;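 active = thallium flux slope above the same plate's solvent-only control mean plus 3 SD; inconclusive = the two replicate wells disagree; inactive = no significant difference from solvent-only control wells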
KCC2 bumet counter = thallium flux persisting under bumetanide in KCC2 cells, confirmation, counter-screen for KCC2 modulator project, cell-based, HEK293 KCC2, FluoZin2, secondary assay 3. 3,700 tested, 49% active. normalized thallium flux at 10 µM. shares compounds with Cl transport mod. HEK293-KCC2 + bumetanide/ouabain; stronger effect = higher value;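 active = thallium entry rate above the same plate's blocked-transporter control wells by more than 3 SD; inconclusive = the two repeat wells disagree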;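 note: raw slope of fluorescence over initial fluorescence between 10 and 20 s after thallium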
KCC2 secondary2 = KCC2 modulators without ouabain present, confirmation, cell-based, HEK293 KCC2, thallium flux, FluoZin2, secondary assay 2 | shares compounds with Cl transport mod | thallium flux FluoZin2 fluorescence; actives lie on both sides; F/F0 rise rate, 10–20 s post-thallium | normalized thallium flux at 10 µM | 3,700 tested, 23% active | AID 1715, 2009;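 active = thallium flux slope more than 3 SD above or below the plate's solvent-only control mean, mostly below; inconclusive = the two repeat wells disagreed; inactive = no significant shift from solvent-only controls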;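 note: raw slope with 0.1% DMSO as baseline and bumetanide as block control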
HEK293 Tl flux = thallium flux modulation in parental HEK cells, confirmation, counter-screen for KCC2 modulator project, cell-based, counterscreen 1; shares compounds with Cl transport mod; HEK293 parental cells, thallium flux FluoZin2, ouabain; baseline-ratio fluorescence slope, 10–20 s after thallium; thallium flux rate (normalised fluorescence) at 10 µM; 3,700 tested, 46% active; AID 1716, 2009;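 active = thallium flux rate significantly above the same plate's solvent-only control wells, beyond their mean plus 3 SD; inconclusive = the two replicate wells gave conflicting results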
KCC2 ouabain = KCC2 inhibitors and activators, ouabain retest, confirmation, HEK-KCC2 cells; AID 1717, 2009; HEK293-KCC2, thallium flux FluoZin2 fluorescence; bidirectional: low = inhibitor, high = activator; 3,700 tested, 48% active; shares compounds with Cl transport mod; raw Tl+ flux slope (below DMSO = inhibition, above = activation) at 10 µM;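 active = thallium flux slope beyond 3 SD from same-plate DMSO control mean in most replicates, usually higher, sometimes lower; inconclusive = repeat tests gave conflicting results; inactive = no significant difference from controls in most replicates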;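 note: slope of initial-normalized fluorescence between seconds 10 and 20 after thallium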
HEK293 Tl flux2 = native HEK Tl+ uptake effects, second counter-screen – HEK cells, counterscreen 2, counter-screen for KCC2 modulator project, confirmation | shares compounds with Cl transport mod | HEK293 parental, thallium flux FluoZin-2 fluorescence slope | AID 1718, 2009 | thallium flux slope at 10 µM | 3,700 tested, 33% active;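 active = thallium flux slope above the same plate's solvent-control mean plus 3 SD in both duplicate wells; inconclusive = duplicate wells that disagreed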;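 note: run without ouabain in cells lacking the KCC2 cotransporter; slope of fluorescence scaled to its starting value between 10 and 20 s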
Active calls of the source: *; i = inactive; ? = inconclusive; . = not tested or not shown. Only some compounds are listed: those with a hit (about 4.2% of all), similar ones and a draw of the others.

SMILES	Cl transport mod	WT yeast gro inh	SKKanGAS inh	Ins promoter up	Autophagy mod	Rad51 HR inh	KCC2 sec1	KCC2 bumet counter	KCC2 secondary2	HEK293 Tl flux	KCC2 ouabain	HEK293 Tl flux2
Cc1ccc(-n2c(C)cc(/C=C3\SC(=O)NC3=O)c2C)cc1	.	.	31.1	.	.	.	.	.	.	.	.	.
COc1ccc(N2CCC(CNC(=S)Nc3ccc(C)cc3C)C2)cc1 (centres undefined)	-0.744	.	12.3	-1.13	.	3.6	.	.	.	.	.	.
O=C1/C(=C\c2cccc(O)c2)SC(=S)N1Cc1ccccc1	.	.	7.0	.	.	.	.	.	.	.	.	.
CCCOc1ccc(C2C(=O)N(C3CCCCC3)CC(=O)N2CCCOCC)cc1OC (centres undefined)	.	-16.3	.	0.45	i	.	0.0155	0.00453	0.0271	0.00775	0.0153	0.0103
COc1ccc(CNC(=O)COC(=O)CO/N=C(\C)c2ccc3c(c2)OCO3)cc1	.	.	-5.9	.	.	.	.	.	.	.	.	.
CCCCCCCCC(=O)NNC(=O)c1c(O)c2ccccc2n(CC)c1=O	9.47*	1.4	106.4*	-0.27	i	-24.1	0.00558	0.0219*	0.0355	0.0187*	0.0299*	0.0195*
O=[N+]([O-])c1cc(/C=N/n2c(-c3cccnc3)n[nH]c2=S)ccc1Cl	8.07*	-0.8	8.8	1.17	i	-35.2	0.00633	0.0766*	0.0332	?	?	?
C=CCNC(=S)N1CCN(C2CCCCC2)CC1	1.31	.	0.1	-1.21	.	.	.	.	.	.	.	.
CC(C)(C)c1ccc(/C=N/NC(=S)Nc2cccnc2)cc1	12.1*	60.4*	37.1	0.4	i	-7.5	0.0104	0.0316*	0.0301	0.012*	?	0.0108*
CS(=O)(=O)N(CC(=O)N1CCN(c2ccccc2)CC1)c1cccc(Br)c1	.	0.4	-9.5	-0.82	i	3.0	0.0063	0.005	0.0232*	0.00759	0.0148*	0.0102
Cc1ccc(C)c(C2=NNC(=NCc3ccccc3)SC2)c1	8.94*	13.0	9.3	1.01	i	5.5	0.0102	0.0385*	0.0364	?	0.0328*	?
O=C(COc1ccc(Cl)cc1)Nc1nnc(-c2ccc3c(c2)CCCC3)o1	6.24*	68.4	97.3*	.	i	1.4	?	0.0205*	0.0368	?	0.0321*	?
CCC1CCc2[nH]nc(C(=O)O)c2C1 (centres undefined)	4.28*	-6.3	-8.0	-0.79	i	-3.7	0.00984	0.00696	0.0295	0.00664	0.021	0.00978
COc1cccc(C(=O)Nc2nnc(-c3cccs3)o2)c1	5.31*	55.9	77.4*	0.79	i	-3.4	0.00652	0.0228*	0.0337	0.018*	0.029*	0.0164*
CCCNC(=O)c1nc(C)n(-c2cc(Cl)ccc2Cl)n1	0.0493	-23.4	-4.6	-0.19	i	9.0	.	.	.	.	.	.
CN(CC(=O)Nc1cccc(F)c1)C(=O)c1ccccc1Cc1ccccc1	.	.	1.7	.	.	.	.	.	.	.	.	.
O=C(Nc1ccc(F)cc1)c1ccc(CSc2ccccc2)o1	-3.4*	20.7	6.4	-0.67	i	-1.6	0.00786	0.00713	0.0337	0.00382	0.0151*	0.0107
Cc1cc2nc(-c3ccc(SCc4ccc(C(=O)O)cc4)nc3)[nH]c2cc1C	-3.99*	4.4	28.4	-0.15	i	-3.0	0.00718	0.00375	0.0263	?	0.0135*	0.00912
CC(C)N(C(=O)c1nn(C)c2c1CSc1ccccc1-2)C1CCCCC1	.	.	-5.5	.	.	.	.	.	.	.	.	.
CCC(=O)NNC(=S)NC(=O)c1ccc(C)cc1	7.6*	25.5	22.1	-0.07	i	4.1	?	0.0202*	0.0296	0.0132*	0.0238	?
COc1ccc(CCN2C(=S)N(C)C(=O)C2CC(=O)Nc2ccc(OC)cc2)cc1 (centres undefined)	-0.149	0.0	-7.5	.	i	.	.	.	.	.	.	.
Cc1ccc(CN2CCCN(Cc3cc(C)ccc3C)S2(=O)=O)cc1	.	.	45.4	.	.	.	.	.	.	.	.	.
Cc1onc(-c2ccccc2)c1C(=O)NNC(=S)NC(=O)c1ccc(Cl)cc1Cl	16*	-22.7	80.0*	0.16	i	-1.0	?	0.0438*	0.0548*	0.0389*	0.0453*	0.0415*
Cc1cccnc1CN1CCN(C(=O)c2cc(COc3ccc4ncccc4c3)on2)CC1	.	9.9	-8.4	0.12	i	8.7	0.00852	0.0066	?	0.00745	0.0168*	0.0101
CC1CCC2(CC1)C(Nc1cccc(Cl)c1)=NC(=S)N2CC#N (centres undefined)	18.6*	30.8	-3.7	0.03	i	-3.3	0.00974*	0.0503*	0.0553*	0.0518*	0.0453*	0.0405*
COc1ccc(-c2nc(CS(=O)(=O)CC(=O)NCc3ccccc3OC)c(C)o2)cc1	.	.	-12.6	.	.	.	.	.	.	.	.	.
COc1ccc(Oc2c(Cl)cnn(-c3ccc(C)cc3)c2=O)cc1	.	-5.1	0.3	-0.35	i	7.0	.	.	.	.	.	.
Cc1ccc(C(=O)N/N=C\c2cccn2C)cn1	1.13	14.2	-6.5	0.8	i	-3.3	.	.	.	.	.	.
Cc1cccc(N(O)C(=O)Nc2cccc(Cl)c2)c1	.	.	1.8	.	.	.	.	.	.	.	.	.
COc1ccc(NC(=O)CCC2CCCCC2)cc1S(=O)(=O)N1CCCCC1	-3.94*	18.4	5.6	-0.23	i	-4.6	0.0074	0.00579	0.0292	0.00664	0.0194	0.00959

Source: PubChem (several laboratories)
